# High-throughput results: PubChem, Johns Hopkins Ion Channel Center
# KCNK9 block – blocks the human KCNK9 two-pore domain potassium channel | Q9NPC2 | HEK293 KCNK9, FluxOR thallium flux fluorescence; hits give low values | B-score at 10 µM | 1.2% of 310,000 active | AID 488922;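 active = ratio B-score over 3 SD below the library mean, with starting fluorescence within 5 SD of its mean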;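 also: negative B-score means less thallium flux so channel inhibition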
# KCNK3 inh – human KCNK3 channel inhibition, primary screen. 0.84% of 340,000 active. CHO-KCNK3 thallium flux, FluxOR fluorescence; hits give low values. B-score at 10 µM. O14649. AID 602410;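 active = B-score under library mean minus 4 SD, starting fluorescence ratio at most library mean plus 5 SD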;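 also: more negative B-score means stronger inhibition of thallium flux through KCNK3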
# Target sequence (O14649 whole entry, looked up): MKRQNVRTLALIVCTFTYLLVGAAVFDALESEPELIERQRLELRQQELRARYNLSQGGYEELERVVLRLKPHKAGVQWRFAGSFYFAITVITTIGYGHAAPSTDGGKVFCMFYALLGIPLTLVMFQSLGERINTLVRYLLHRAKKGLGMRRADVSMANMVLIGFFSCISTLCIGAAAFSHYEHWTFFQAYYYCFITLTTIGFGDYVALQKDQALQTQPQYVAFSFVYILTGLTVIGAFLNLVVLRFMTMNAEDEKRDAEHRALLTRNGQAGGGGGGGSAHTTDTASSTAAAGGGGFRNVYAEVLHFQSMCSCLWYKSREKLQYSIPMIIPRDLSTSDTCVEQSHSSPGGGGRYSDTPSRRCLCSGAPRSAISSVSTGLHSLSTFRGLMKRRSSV
# KCNQ1 block – human KCNQ1 channel inhibition; P51787; CHO-K1 KCNQ1, FluxOR thallium flux fluorescence; hits give high values; 1.3% of 310,000 active; AID 2642; B-score at 10 µM;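 active = compounds whose thallium flux B-score, printed positive for inhibition, exceeds three library SD while starting fluorescence stays within three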;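 also: channel opened by potassium depolarization with thallium stimulus after 20 min compound exposure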
# hERG protect – compounds protecting human hERG from proarrhythmic drug block; Q12809; CHO-hERG, FluxOR thallium flux, dofetilide IC70 present; activation (rescue from dofetilide block), less the hit threshold, % at 10 µM; 0.51% of 310,000 active;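 active = activation above the mean of controls blocked by dofetilide plus 5 SD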;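 also: thallium influx through hERG after potassium depolarization seen as dye fluorescence rise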
# KCNQ1 act – human KCNQ1 channel potentiation or activation; CHO-K1 KCNQ1, thallium flux FluxOR fluorescence; hits give high values; 0.35% of 310,000 active; AID 2648; B-score at 10 µM; P51787;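 active = fluorescence ratio B-score, a plate-corrected score, at least three library SD, with initial intensity B-score within 5 SD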
#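 Assay system: CHO-K1 cells stably expressing KCNQ1. Medium: assay buffer for compound exposure, DMSO matched across wells. Timing: 37 °C overnight plating, 90-min dark dye load, 20-min compound pretreatment. Signal: kinetic FluxOR fluorescence, 10 s baseline plus 110 s post-stimulus.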
# KCNK3 confirm – confirmation of human KCNK3 two-pore domain potassium channel inhibitors; CHO-KCNK3 thallium flux, FluxOR fluorescence; 0% buffer, 100% carvedilol maximal block; shares compounds with KCNK3 inh; AID 651638; ratio percent of control, % at 10 µM; 99% of 2,400 active;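 active = ratio percent of control, averaged over triplicates, above buffer control mean plus 5 SD, cut at about 64% in these data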;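 also: ratio is the fluorescence rise from min to max over baseline after thallium stimulus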
# KCNK3 noninduced – activity in cells without induced KCNK3 expression. shares compounds with KCNK3 inh. non-induced KCNK3 parental cells, FluxOR thallium flux; hits give low values. thallium flux ratio (lower = more inhibition) at 10 µM. 40% of 2,400 active;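 active = thallium flux ratio, averaged over three wells, more than 5 SD below the buffer control mean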;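 also: host cells are CHO cells without KCNK3 induction; ratio is peak minus trough fluorescence over baseline then normalized to buffer controls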
# An asterisk follows results filed as active; i = inactive; · = no result given. Sampled rows, rich in hits. Any-hit rate of the full collection: about 3.1%.
SMILES,KCNK9 block,KCNK3 inh,KCNQ1 block,hERG protect,KCNQ1 act,KCNK3 confirm,KCNK3 noninduced
CC(=O)N(c1ccccc1)C1CC(C)N(C(=O)c2ccccc2)c2ccccc21 (centres undefined),i,i,i,-2.1,i,·,·
COC(=O)C1=C(C)NC(=S)NC1c1ccc(-c2cc(Cl)ccc2Cl)o1 (centres undefined),i,-8.94*,i,-12.6,i,106.7*,i
CCCCN=C1CC(C)(C)CC(=O)/C1=C(/O)CCC,i,-11*,i,-10.2,i,99.7*,i
COc1ccc(OCC(=O)Nc2cccc(OC)c2)cc1,i,i,i,-8.1,i,·,·
O=[N+]([O-])c1ccc(S(=O)(=O)NCC(c2ccco2)N2CCc3ccccc3C2)cc1 (centres undefined),i,i,i,-6.2,i,·,·
O=C(N/N=C/c1cccnc1)c1cc(-c2ccc(Cl)cc2)nc2ccccc12,i,i,i,-8.9,i,·,·
CCc1ccc2c(CN(C)Cc3ccc(OC(F)F)c(OC)c3)cc(=O)oc2c1,i,-15.8*,i,-4.5,i,128.0*,0.146*
CCCSc1nc(NCc2ccco2)c2c3c(sc2n1)COC(C)(C)C3,i,-9.56*,6*,-11.5,i,108.0*,i
S=C(Nc1ccc(Cl)cc1Cl)Nc1ccccc1Oc1ccccc1,i,i,i,-8.1,i,·,·
O=c1c2ccccc2nc(SCc2nc3ccccc3s2)n1Cc1ccco1,i,-12.3*,i,-4.7,i,126.7*,0.152*
COC(=O)c1sc2nc(N3CCCCC3)c3c(c2c1N)CCCC3,i,-11.2*,i,-9.4,i,103.7*,i
CCOC(=O)C1CCN(C(=O)Nc2cc(Cl)cc(Cl)c2)CC1,i,-9.93*,i,-3.2,i,110.7*,i
O=C(NNC(=S)Nc1ccc(F)cc1)c1cccc([N+](=O)[O-])c1,i,i,i,-13.1,i,·,·
CC(C)C(NC(=O)C(NC(=O)C1OC2OC(C)(C)OC2C2OC(C)(C)OC12)C(C)C)C(=O)O (centres undefined),i,i,i,-5.0,i,·,·
O=C(N/N=C/c1ccsc1)c1c[nH]c2ccccc12,i,i,i,-6.0,i,·,·
Cc1ccc(NC(=O)c2nc(S(=O)(=O)Cc3ccccc3)ncc2Cl)cc1,i,i,i,-18.0,i,·,·
Cc1sc2nc(SCC(=O)c3cccs3)n(Cc3ccco3)c(=O)c2c1C,i,-9.41*,i,-6.1,i,106.0*,i
Cc1c(Cl)cccc1NC(=S)NCC1COc2ccccc2O1 (centres undefined),i,-8.87*,i,-9.2,i,125.0*,0.141*
CC(=O)NC(c1ccc(C(C)C)cc1)c1c(O)ccc2ccccc12 (centres undefined),i,i,i,-1.9,i,·,·
Cc1ccccc1-n1nnnc1SCc1ncc(-c2ccccc2)o1,i,-9.41*,i,-12.9,i,99.0*,i
O=C(OCCNc1nc(-c2ccccc2)nc2ccccc12)c1ccncc1,-7.29*,i,i,-7.8,i,123.7*,0.159*
CCOc1cc(/C=N/NC(=O)C(O)(c2ccccc2)c2ccccc2)ccc1OC(=O)c1ccco1,i,-8.8*,i,-14.1,i,82.7*,i
Cc1cccc(C)c1OCC(=O)Nc1cccc(-c2nnc(-c3ccccc3)o2)c1,i,i,i,-15.2,i,·,·
CC1=NN(C(N)=S)C(=O)C1N=Nc1cccc2ccccc12 (centres undefined),i,·,i,-5.7,i,·,·
O=[N+]([O-])c1ccc(N2CCN(C(=S)NC3CCCCC3)CC2)cc1,i,-8.84*,i,-14.9,i,104.3*,i
SMILES,KCNK9 block,KCNK3 inh,KCNQ1 block,hERG protect,KCNQ1 act,KCNK3 confirm,KCNK3 noninduced
COc1ccc(C(C(=O)NCCC(C)C)N(CCO)C(=O)c2snc(C(N)=O)c2N)cc1 (centres undefined),i,i,i,-2.8,i,·,·
CCOC(=O)c1c(C)[nH]c(C)c1C(=O)COC(=O)[C@@H](NC(=O)c1ccccc1OCC)C(C)C,i,-9.09*,i,-12.8,i,104.3*,i
CCC(C(=O)NCCc1ccc(C)cc1)n1nc(C)c2c(C)n(-c3ccccc3)nc2c1=O (centres undefined),i,-9.38*,i,-5.3,i,99.0*,i
COc1cccc(Cn2cnc3c(NS(=O)(=O)c4ccc(Cl)cc4)c(C)c(C)cc32)c1,i,i,i,-7.3,i,·,·
CC(=O)NO,i,·,i,-3.6,i,·,·
COc1ccc(CCN(C)C(=O)c2cc(S(=O)(=O)N3CCCCCC3)ccc2OC)cc1OC,i,i,i,-8.8,i,·,·
O=C(CSc1nnc(SCc2cccc3ccccc23)s1)Nc1ccc(C(=O)O)cc1,i,i,i,-9.4,i,·,·
CN1C[C@@H]2[C@@H]3C(=O)N(Cc4ccccc4)C(=O)[C@@H]3[C@](Cc3ccccc3)(C1=O)N2C(=O)c1ccc(Br)cc1,·,i,·,·,·,·,·
CS(=O)(=O)N1CCn2c1nc1ccccc12,i,i,i,-4.6,i,·,·
CSCC[C@H](NC(=O)c1ccc(Cl)c(S(=O)(=O)N2CCCC2)c1)c1nc2ccccc2[nH]1,i,-10.6*,i,-0.1,i,107.3*,i
Cc1nn(-c2cccc(C(F)(F)F)c2)c(=O)c2ccccc12,i,-8.97*,i,-3.4,i,114.3*,0.16*
c1ccc(Cc2cc(-c3ccccc3)on2)cc1,i,i,i,-4.4,i,·,·
Cc1ccccc1CNS(=O)(=O)c1c(C(=O)N2CCCCC2)c(C)n(C)c1C,i,i,i,-9.4,i,·,·
Cc1noc(-c2ccccc2)c1NC(=O)Nc1ccccc1,i,i,i,-6.7,i,·,·
O=C(Cn1cnc2c(nnn2Cc2ccc(F)cc2)c1=O)Nc1ccc2c(c1)OCCO2,i,i,i,-8.5,i,·,·
O=C(Cn1c(CO)nc2ccccc21)Nc1cc(C(F)(F)F)ccc1N1CCOCC1,i,-10.2*,i,-5.9,i,65.7*,i
CCCNC(=O)C(Cc1ccccc1)NC(=O)c1ccc(-c2ccccc2)cc1 (centres undefined),·,i,·,·,·,·,·
COc1ccc(Cl)cc1NC(=S)Nc1cccc(C)c1,i,-9.38*,i,-5.2,i,105.0*,i
COc1ccccc1CNS(=O)(=O)c1ccc2c(c1)NC(=O)C(C)S2 (centres undefined),i,i,i,-7.7,i,·,·
O=c1ccc(C(F)(F)F)cn1Cc1cc(=O)n2ccsc2n1,i,i,i,0.2,i,·,·
Cc1[nH]c2ccc(F)cc2c1CCN(Cc1cccnc1)C(=S)Nc1ccccc1,i,-10.3*,i,-20.4,i,91.3*,i
